Experimental data taken from article PMC4351130 (Nature structural & molecular biology, 2015).

Key:
[1] = co-administration with morphine; cited from earlier work
[2] = target: double δ-OR mutant Leu300^7.35Trp - Trp284^6.58Lys (human) (UniProt P41143)
[3] = tested on: δ-OR; conditions: cited from earlier work
[4] = tested on: μ-OR; conditions: cited from earlier work
[5] = tested on: human δ-OR; assay: δ-OR β-arrestin recruitment Tango assay; format: cell-based; conditions: normalized to DADLE, N = 3 in quadruplicate, Supplementary Fig. 5
Procedure, shortened: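 Modified Tango β-arrestin recruitment format at human δ-OR. Values are mean ± SEM from three independent experiments, each run in quadruplicate.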

Oc1ccc2c3c1O[C@H]1c4[nH]c5ccccc5c4C[C@@]4(O)[C@@H](C2)N(CC2CC2)CC[C@]314 [naltrindole]
Effect on development of morphine-induced tolerance and dependence [1]: prevent the development of morphine-induced tolerance and dependence

DIPP-NH2, H-Dmt(1)-Tic(2)-Phe(3)-Phe(4)-NH2 (peptide)
fold decrease in affinity against the unmutated receptor [2]: > 100 fold

H-Dmt(1)-Tic(2)-Phe(3)-Phe(4)-NH2 [DIPP-NH2]
Functional activity in mouse vas deferens assay [3]: δ-OR antagonist | Functional activity in guinea pig ileum assay [4]: μ-OR agonist | Agonist activity at δ-OR, β-arrestin pathway [5]: weak partial agonist activity
